L major viab – Leishmania major promastigote growth inhibition. Leishmania major promastigotes, resazurin fluorescence viability. inhibition, % at 10 µM. 200,000 tested, 9% active; in the data active = inhibition above about 50%;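 note: promastigotes grown with compound for 44 hours at 28 °C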
XBP1 UPR activ – adaptive UPR (XBP1) activation. CHO-XBP1 luciferase reporter, IRE1-XBP1 UPR activation, luminescence; percent of tunicamycin response, DMSO as zero. activation, % at 20 µM. 330,000 tested, 0.33% active;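 active = versus positive control, 20 µM dose yields 30% or more activation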
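Material: CHO cell line with stable XBP1 luciferase reporter; buffer or medium: F12 medium containing 10% fetal bovine serum; compound: single point, 20 µM final compound, 1% DMSO; incubation: 6 h treatment, 37 °C; measured by: glow luminescence from Steady-Glo reagent; evaluation: activation, % of tunicamycin; control set: tunicamycin high, DMSO low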
Dynein cargo inh – blocks dynein driven cargo transport along microtubules. 220,000 tested, 0.47% active. 3617.4 mouse cells, GR-EGFP nuclear translocation imaging; test concentration mostly 20 µM; stimulated with dexamethasone, 1 µM; hits give low values. z-score, hits read low. AID 1381;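 active = plate z-score of nuclear minus cytoplasmic receptor signal below a set negative limit, without overly bright fluorescence or cell loss, cut at about -3.5 in these data, passing the limit was not always enough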;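 note: z-score of nuclear minus cytoplasmic ring GR-EGFP intensity difference per well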
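Buffer or medium: Induction medium lacking tetracycline, stripped serum | Also added: Dexamethasone agonist, 1.0 µM final, for 30 min | Timing: 48 h induction, 1 h compound, 30 min dex at 37 °C | Detection: Formaldehyde fixation, Hoechst nuclear stain, 10x automated fluorescence imaging | Measure: Nuclear versus cytoplasmic GR-EGFP signal, averaged per well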
UPR CHOP act – activators of apoptotic arm of unfolded protein response (CHOP); CHO-CHOP luciferase reporter, UPR activation, luminescence; percent of tunicamycin response over DMSO baseline; activation, % at 10 µM; 330,000 tested, 0.34% active;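 active = at 10 µM dose, activation of 40% or more, normalized to positive control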
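System: CHO-CHOP luciferase reporter cell line; amount: 500 cells/well; buffer or medium: F12 medium containing 10% fetal bovine serum; incubation: 6 h compound exposure at 37 °C after overnight seeding; measured by: luciferase luminescence after 10 min with Steady-Glo reagent; evaluation: % reporter activation, DMSO baseline versus tunicamycin full activation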
T cruzi repl – T. cruzi replication inhibition | T. cruzi beta-gal in NIH3T3, luminescence, 90 h | inhibition, % (test concentration not listed) | 300,000 tested, 1.4% active | AID 1885;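 active = mean inhibition across valid replicates above about 55%, limit read from the data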;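 note: signal also drops with host cell toxicity which is not excluded here; higher percent means less beta-gal luminescence so fewer parasites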
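Test system: β-gal T. cruzi (Tulahuen C4) inside NIH/3T3 cells / Quantity: 5,000 cells/well / Measured by: luminescence from GalScreen with 0.05% NP40, read after 60 min / Medium: DMEM plus 2% FBS / Measure: parasite load inhibition, % / Reagent: Tulahuen C4 trypomastigotes, 5000/well / Schedule: co-culture of at least 90 h after 3 h attachment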
CHOP inhibitor – blocks CHOP induction under ER stress; CHO-K1 CHOP-promoter luciferase, tunicamycin-induced, 15-18 h; inhibition, % at 10 µM; 220,000 tested, 3.8% active; AID 2732;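 active = compounds that reduced the stress-induced luciferase reporter signal by more than about 70% of percent inhibition, limit read from the data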
A number is an active result; n = inactive; x = not tested or not shown. The entries come from a sample that favours hits as a whole.

SMILES	L major viab	XBP1 UPR activ	Dynein cargo inh	UPR CHOP act	T cruzi repl	CHOP inhibitor
Nc1cccc2c1C(=O)N(CC(=O)NC13CC4CC(CC(C4)C1)C3)C2=O	n	n	n	n	n	n
CCc1nc(Nc2ccc(F)cc2)c2oc3ccccc3c2n1	x	n	x	n	n	x
c1ccc(Cc2noc(CN3CCN(CCOc4ccccc4)CC3)n2)cc1	75	n	n	n	57	n
CCOc1ccc(N2CC(C(=O)Nc3ccccc3N3CCOCC3)CC2=O)cc1 (configuration not stated)	76.6	n	n	n	n	n
Cc1cc([N+](=O)[O-])ccc1NC(=O)c1csc(C)c1C	x	n	x	n	n	x
CCn1ncc(/C=N\NC(=O)c2csc3ccccc23)c1C	61.9	n	n	n	n	n
CCCn1c(=O)c(C(=O)N/N=C/c2ccc(F)cc2)c(O)c2ccccc21	x	n	n	n	n	n
COc1ccc2nc(NC(=O)CN(c3ccc(C)cc3)S(=O)(=O)c3c(C)nn(C)c3C)sc2c1	80	n	n	n	n	n
COc1ccc(/C=N/NC(=O)COc2ccc(Cl)cc2Cl)cc1Cn1nc(C)cc1C	n	n	n	n	n	93
CCOC(=O)c1c(-c2ccc(OC)c(OC)c2)csc1NC(=O)C1CCCO1 (configuration not stated)	100	n	n	n	n	n
Cc1cc(NCCCN(C)C)n2c(nc3ccccc32)c1C#N	x	n	x	n	n	x
CC(C(=O)N1CCN(Cc2ccc3c(c2)OCO3)CC1)c1ccc([N+](=O)[O-])cc1 (configuration not stated)	80.1	n	n	n	n	n
CC(C)Nc1ncnc2c1cnn2-c1ccc(Cl)cc1	n	n	n	n	n	75
CCOC(=O)N1CCN(C(=O)c2c(Cl)cnn2C)CC1	x	n	x	n	n	x
Cc1cc(=O)oc2cc(OCCCC[n+]3ccccc3)ccc12	x	n	n	n	n	n
CC(C)CCNC(=O)C1C2C=CC3(CN(Cc4ccccc4Cl)C(=O)C13)O2 (configuration not stated)	n	n	n	n	n	92
CCCCN(C)S(=O)(=O)c1ccc(C(=O)Nc2nnc(-c3ccco3)o2)cc1	96.2	n	n	n	n	n
Cc1ccc2nc(-c3ccccc3)c(CN3CCN(c4ccccc4F)CC3)n2c1	80	n	n	n	n	n
COc1cc(-n2c(N)c(C(=O)NCc3ccco3)c3nc4ccccc4nc32)cc(OC)c1OC	n	n	n	n	n	n
O=C(NNc1c(Cl)cccc1Cl)c1ccno1	x	n	n	n	x	n
CCOc1cc(C2C(C#N)=C(N)OC3=C2C(=O)CC(C)(C)C3)cc([N+](=O)[O-])c1O (configuration not stated)	n	n	n	n	n	n
Cc1ccccc1C(=O)N1CCN(c2ccc([N+](=O)[O-])c(NCc3cccnc3)c2)CC1	n	n	n	n	n	n
COc1ccccc1C(=O)Nc1ccc(OCC(=O)N2CC(C)CC(C)C2)cc1 (configuration not stated)	x	n	x	n	x	x
COc1ccccc1C(=O)NCC(=O)OCC(=O)Nc1ccc2[nH]c(=O)[nH]c2c1	x	n	x	n	n	x
CCCOc1ccc2oc(=O)c3c(c2c1)CCCN3C(=O)CN(C)Cc1ccccc1	58	n	n	n	n	n
SMILES	L major viab	XBP1 UPR activ	Dynein cargo inh	UPR CHOP act	T cruzi repl	CHOP inhibitor
COc1cc(Cl)c(C)cc1NC(=O)CSC1=NCCS1	x	n	x	n	x	x
O=C(Nc1ccc(Oc2ccc(NC(=O)Nc3ccc([N+](=O)[O-])cc3)cc2)cc1)Nc1ccc([N+](=O)[O-])cc1	x	n	n	n	66.9	n
C=CCNCCCCOc1ccc(OCc2ccccc2)cc1	99	n	n	n	n	n
CC1CN(c2ccc(C(F)(F)F)cc2[N+](=O)[O-])CCN1S(C)(=O)=O (configuration not stated)	76.5	n	n	n	n	n
COc1ccc(C(=O)c2ccc(N3CCN(C(=O)c4ccc(F)cc4)CC3)c(F)c2)cc1Br	n	n	n	n	61	n
COc1ccc(NC(=S)N2CCC(N(C)CC3CCCO3)CC2)cc1Cl (configuration not stated)	95	n	n	n	n	n
